Variants at the floor of the assay were thinned out.

B1: tRNA (parent)
chain: GUUCCGUUGGCGUAAUGGUAACGCGUCUCCCUCCUAAGGAGAAGACUGCGGGUUCGAGUCCCGUACGGAACG

In this series the parent is B1. Kind of series: yeast fitness relative to wild type (ratio to wild type); higher = fitter; tRNA-Arg(CCU), competitive growth, 37 C, YPD. A digest of the protocol: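 Genotype frequency changes were the basis for Darwinian fitness relative to wild type. The frequencies came from 100-nucleotide paired-end sequencing of gene amplicons from the start population and each end population of pooled yeast strains with tRNA-Arg(CCU) gene variants at the native locus. Competition ran in YPD at 37°C for 24 hours in six replicates, genotypes needed ≥ 100 starting reads, and estimates < 0.5 were set to 0.5.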
With GUUCCGUUGGCGUAAUGGUAACGCGUAUCCCUCCUAAGGAGAAGACUGCGGGUUUGCGUCAGGUACGGAACG, the yeast fitness is at most 0.5.

GUUCCGUUGGCGUAAUGGUAACGCGUCUCCCUCGUAAGGAGAAGCCUGCGGGUUCGCGUCCCGUGCGGAACG: the yeast fitness is at most 0.5.

GUUCCGUCGGCGUAAUGGUAACGCGUCUCCAUCCUAAGGAAAAGACUGCGGGUUCGAGUCCCGUACGGAACG: the yeast fitness was at most 0.5.

Turning to GUUCCGUUGGCGGAAUGGUAACGAGUCUCCCUCCUAAGGAGAAGACUGCGGGUUCGAGUCCCGUACGGAACG, the yeast fitness was 0.602.

For the variant GUUCCGUUGGCGUAAUAGUAACGCGUCUCCCUCCUAAGGAGAAGACUGCAGGUUCGAGUCACGUACGGAACG, the yeast fitness is at most 0.5.

For GUUCCUCUGGCGUAAUGGUAACGCGUCUCCCUCCUAAGGAGAAGACUGCGGGUUCGAGUCCCGUACGGACCG, the yeast fitness was at most 0.5.

Turning to GUUCCGUUGGCGUAAUGGUAACGCGUCUGCCUCCUAAGGAGACGACUGCGCGUUCGCGUCCCGUACGGAACG, the yeast fitness is at most 0.5.

For GUUCCGUUGGCGUAAUGGUAACGCGUCUCCCUCCUAAGGAGAAGUCUGGGGGUUGGAGUCCCGUACCGAACG, the yeast fitness stood at 0.532.

For GUUCCGUUGGCGUAAUGGUAACGCGUCUCCCUCCUAAGGAGAAGACUGCGGGUUCGAGUAGCGUUCGGAACG, the yeast fitness was at most 0.5.

As for GUUCCGUUGGCGUAAUGGUAACGCGUCUCCCUCCUAGGGAGAAGCCUGCGGGUUCGAGUCGCGUACGGAUCG, the yeast fitness was at most 0.5.

For the variant GUUCCGUUGGCCCAAUGGUAACGCGUUUCCCUCCUAAGGAGAAGACUGCGGGUUCGAGUCCGGUACGGAACG, the yeast fitness was at most 0.5.

With GUUACGUUGGCGUAAUGGUAACGCGUCUCCCCCCUAAGGAGAAGAGUGCGGGUUCGAGUCCCGUACGGAACG, the yeast fitness was found to be 0.599.

As for GUUCCGUUGGCGUAAUGGAAACGCGUGUCCCUCCUAAGGGGAAGACUGCGGGUUCGAGUCCCGUACGGAACG, the yeast fitness was at most 0.5.

Regarding GUUCCGUUGGCGUAAUGGUAACGCGUCUCCCUCCUAAGGAAAAGACUGCGGGUUCGAGUCGCGUAUGGAACG, the yeast fitness was at most 0.5.

As to GUUCCGUUGGCGUAAUGGUAACGCGUCUCCCUCCUAAGGAGAAGACUGCGGAUUCGCGUCCCGUACGGAACG, the yeast fitness was determined as 0.789.

Consider GUUCCGUUGGCGUAAUGGUAACGCGUCUCCCUCCUAAGGAGAAGACUGAGGGUUCGAGUCCGGUACGGAACG, for which the yeast fitness was 0.576.

On to GUUCCGUUGGCGUAAUGGUAUCGCGUCUCCCUCCUAAGGAGAAGACUGCGGGUUCGAGUUCCGUACGGAACG, for which the yeast fitness turned out to be 0.584.

Take GUUCCGUUGGCGUAAUGGUAACGCGUCUCCCUCCUAAGGAGAAGACUGCGGGUUCAAGUCCCGUACCGAACG: the yeast fitness was found to be 0.812.

On to GUUCCGUAGGCGUCAUCGUAACGUGUCUCCCUCCUAAGGAGAAGUCUGCGGGUUCGAGUCCCGUACCGAACG, for which the yeast fitness is at most 0.5.

For GUUCCGUUGGCGUAAUGGUAACGCGUCUCCCUCUUAAGGAGAAGCCUGCGGGUUCGAGUCCCGUACGGCCCG, the yeast fitness amounted to 0.569.

GUUCCGUUGGCGUAAUGGUAACGCGUCUCCCUCCUAAGGAGAAGAUUGCGGGUUCGAGUCGCGUACGGAACG: the yeast fitness is 0.593.

For GUUCCGUUGGCGUAAUGGUAACGCGUCUCCCUCCUGAGGAGAAGAUUGCGGGUUCGAGUCCCGUACGGUACG, the yeast fitness was determined as 0.841.

In the case of GUUCCGUUGGCGUAAUGGUAACGCGUCUCCCUCUUAAAGAGAAGACUGCGGGUUCGAGUCGCGUACGGAACG, the yeast fitness is at most 0.5.

Consider GGUCCGUUGGCGUAGUAGUAACGCGUCUCCCUCCUAAGGAGAAGACUGCGGGUUCGAGUCCCGUACGGAACG, for which the yeast fitness was at most 0.5.

As for GUUGCGUAGGGGUAAUGGUAACGCGUCUCCCUCCUAAGGAGUAGACUGCGGGUUCGAGUCCCGCACGCAACG, the yeast fitness is at most 0.5.

Consider GUUCCGUUGGCGUAAUGGUAACGCGUCUCCCUCCUAAGGAGACGACUGAGGGUUCGAGUCCCGUAAGGAACG, for which the yeast fitness was at most 0.5.

For GUUCCGAUGGCGUAAUGGUAAAGUGUCUCCCUCCUUAGGAGAAGACUGCGGGUUCGAGUCCCGUACGGAACG, the yeast fitness is at most 0.5.

For the variant GUUCCGUCGGGGUAUUGGUGGCGCGUCUCCCUCCUAACGAGAAGACUGCGGGUUCGAGUGCCGUACGGAACG, the yeast fitness stood at 0.568.

As for GCUCCGUCGGCGUAAUGGUAACGCGUCUCCCUCAUAAGGAGCAGACUGAGGGUUCGAGUCCCGUACGGAACG, the yeast fitness was at most 0.5.

Consider GUUCCGUUGGCGUAAUGGUAACGCGUCUCCCUCCUCAGGAGAAGACUGCGGGUUCGAGUCCCGUACUGAACG, for which the yeast fitness was 0.596.

On to GUUCCGUUGGCGUCAUGGUAACGCGUCUCCCGCCUAAGGAGAAGACUGCGGGUUCAAGUCCCGUACGGAACG, for which the yeast fitness was at most 0.5.

For GUUACGUUGGCGUAAUAGUAACGCGUCUCCCUCCUAAGGAAAAGACUGCGGGUUCGAGUCCCGUACGGAACG, the yeast fitness came to 0.525.

For the variant GUUCCGUCGGCGUAAUGGUAACGCGUCUCCGUCCUAAGGAGAAGACUGCCGGUUCCAGUCCCGUACGGAACG, the yeast fitness is at most 0.5.

Turning to GUUUCGUUGGCGUAAUGGUAACGCGUCUACCUCCUAAAGAGAAGACUGCGGGUUCGAGUCCCGUACGGUACG, the yeast fitness is at most 0.5.

As for GUUCCGUUGGUGUGAUGGAAACGCGUCUCCCUCCUAAGGAGAAGACUGCGGGUUCGAGUCCCGUACGGAACG, the yeast fitness amounted to 0.658.

For GUUCCGUUGGCGUACUGGUAACGCGUCUCCCUCCUAAGGACAAGCCUGCGGGUUCGAGUCCCGUACGGAACG, the yeast fitness is at most 0.5.

As for GUUCCGUUGGCAUAAUGGUAACGCGUCUCCCUCCUAAGGAAAAGACUGCGGGUUCGAGUCCCGUACGGAACG, the yeast fitness stood at 0.889.
